From ChEMBL document CHEMBL5038580 (J Med Chem, 2022)
Residues, ends and D or L forms follow the SMILES beside them.

How the values were obtained:
[1] = tested on: SARS-CoV-2; test: Antiviral activity against SARS-CoV-2 assessed as inhibition of viral infection in Caco-2 cells preincubated for 30 min followed by cells addition for 12 hrs and complete medium replacement and measured after 48 hrs by luciferase assay; assay type: functional, organism-based; conditions: Severe acute respiratory syndrome coronavirus 2, Caco-2
[2] = tested on: SARS-CoV-2; test: Antiviral activity against SARS-CoV-2 assessed as inhibition of viral infection in 293T/ACE2 cells preincubated for 30 min followed by cells addition for 12 hrs and complete medium replacement and measured after 48 hrs by luciferase assay; assay type: functional, organism-based; conditions: Severe acute respiratory syndrome coronavirus 2, 293T/ACE2
Summary of the method: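 ACE2-293T cells (10^4/well) were plated 12 h before infection. Pseudovirus was mixed with peptides serially diluted in FBS-free DMEM for 30 min at 37 °C and added to the cells. After 12 h the medium was replaced with complete medium and cells were incubated 48 h more. Luciferase activity was read.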

## CC[C@H](C)[C@H](NC(C)=O)C(=O)N[C@@H](CCC(=O)O)C(=O)N[C@@H](CCC(=O)O)C(=O)N[C@H](C(=O)N[C@H](C(=O)N[C@@H](CCCCN)C(=O)N[C@@H](CCCCN)C(=O)N[C@H](C(=O)N[C@@H](Cc1c[nH]cn1)C(=O)N[C@@H](Cc1c[nH]cn1)C(=O)N[C@H](C(=O)N[C@@H](CCC(=O)O)C(=O)N[C@@H](CCCNC(=N)N)C(=O)N[C@@H](C)C(=O)N[C@H](C(=O)N[C@@H](CCC(=O)O)C(=O)N[C@@H](C)C(=O)N[C@@H](CCC(N)=O)C(=O)N[C@@H](CCC(N)=O)C(=O)N[C@@H](CCCCN)C(=O)N[C@@H](CC(C)C)C(=O)N[C@@H](CC(C)C)C(=O)N[C@@H](CCC(N)=O)C(=O)N[C@@H](CC(C)C)C(=O)N[C@H](C(=O)N[C@H](C(=O)N[C@@H](Cc1c[nH]c2ccccc12)C(=O)NCC(=O)N[C@H](C(=O)N[C@@H](CCCCN)C(=O)N[C@@H](CCC(N)=O)C(=O)N[C@@H](CC(C)C)C(=O)N[C@@H](CCC(N)=O)C(=O)N[C@@H](C)C(=O)N[C@@H](CCCNC(=N)N)C(=O)N[C@H](C(=O)N[C@@H](CC(C)C)C(N)=O)[C@@H](C)CC)[C@@H](C)CC)C(C)C)[C@@H](C)O)[C@@H](C)CC)[C@@H](C)CC)[C@@H](C)CC)C(C)C)[C@@H](C)CC (Ac-IEEIVKKIHHIERAIEAQQKLLQLTVWGIKQLQARIL-NH2)
[1]
  IC50: > 20 µM
[2]
  IC50: > 20 µM
